Published values of several laboratories.
Lines come from different studies, so protocols differ.
Sample: plasma

With `OC[C@H]1O[C@@H](c2cc(Cc3ccc(C4CC4)cc3)c(Cl)c3c2CCO3)[C@H](O)[C@@H](O)[C@@H]1O` the Tmax was 2 h (human; oral; 0.3 mg; single dose, fed, healthy volunteers).
The Tmax of `C[C@@H](Oc1ccc(S(C)(=O)=O)cc1C(=O)N1C[C@@H]2C[C@]2(c2cc(C(F)(F)F)on2)C1)C(F)(F)F` is reported as 2.5 h (human; oral; 10 mg; single dose, fed).
For `COc1ccc2c(c1)CN(C(=O)CCN1CCC(Cc3ccccc3)CC1)CC[S@@+]2[O-]`, the Tmax was 0 h (male human; intravenous; 0.15 mg/kg; healthy volunteers).
The Tmax of `Cc1cn([C@H]2C[C@H](N=[N+]=[N-])[C@@H](CO)O2)c(=O)[nH]c1=O` is reported as 0.62 h (human; oral; 600 mg; single dose, healthy volunteers).
The Tmax of `COc1ccc(-c2c(Nc3ccccn3)[nH]c3c(C4=CCCCC4)c(-c4ccccc4)nn3c2=O)cc1` is reported as 1 h (human; oral; 200 mg twice daily; multiple doses, patients).
`N#Cc1cccc(-c2ccc3ncc(-c4cc(F)cc(F)c4)c(N4CCC(N)CC4)c3c2)c1O` has a Tmax of 1.5 h (male human; oral; 20 mg; single dose).
For `O=C(COc1ccc(Cl)cc1)NC12CC(c3nnc([C@H]4C[C@@H](OC(F)(F)F)C4)o3)(C1)C2`, the Tmax was 8.02 h (human; oral; 45 mg; single dose, fasted, healthy volunteers).
`CC(=O)N(C)[C@H]1CCN(C(=O)c2cnc3c(c2)C[C@](C)(c2ccc(F)cc2)N3)C1` gave a Tmax of 0.75 h (male human; oral; 30 mg; multiple doses, once daily, steady state).
`CC(C)n1cc(C#N)c2cc(-n3cc(C(=O)O)cn3)ccc21` has a Tmax of 3.26 h (human; oral; 25 mg; single dose, fasted, healthy volunteers).
